# EP2 mod: EP2 receptor (human) modulation; P43116; EP2-expressing cells, cAMP HTRF FRET, PGE2 co-stimulation; induction, % at 25 µM; 260,000 tested, 0.83% active; AID 940;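 active = compounds whose cAMP rise, as percent of the full-agonist control response, exceeds 60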;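 note: rat C6 glioma line stably carrying human EP2 under a CMV promoter; the protocol text gives 20 µM as final concentration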
# Thrombin inh: inhibitors of human thrombin; alpha-thrombin, Boc-VPR-AMC fluorogenic substrate cleavage; P00734; 220,000 tested, 0.26% active; AID 1046; inhibition, % at 5 µM;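 active = inhibition at or above 40%; inactive = inhibition below 40%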
#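 Material: human alpha-thrombin enzyme / Medium: pH 7.5 Tris (50 mM) with NaCl 150 mM, Tween 20 0.05% / Compound: single-point dosing at 5 µM, 0.2% DMSO / Incubation: enzyme reaction carried out at room temperature / Detection: AMC fluorescence, 355/460 nm / Read-out basis: percent inhibition scaled between no-compound controls and no-enzyme blanks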
# FXIa inh 1536: blocks human coagulation factor XIa protease activity | P03951 | purified FXIa, Boc-Glu-Ala-Arg-AMC fluorogenic substrate | inhibition, % at 5 µM | 220,000 tested, 0.14% active | AID 798;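 active = inhibition of at least 40%; inactive = inhibition below 40%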;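 note: fluorescence of freed AMC excited at 355 nm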
# PGE2 EP2 inh: EP2 receptor (human) inhibition; C6 glioma cells expressing human EP2, cAMP TR-FRET; cells stimulated with saturating PGE2; inhibition, % at 25 µM; 260,000 tested, 0.52% active;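 active = percent inhibition above 40 after rounding to a whole number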;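 note: rat C6 glioma host cells with rolipram phosphodiesterase inhibitor present; the protocol text gives 20 µM as final concentration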
# hK5 inh: blocks human kallikrein 5 protease activity; recombinant hK5, fluorogenic AMC substrate cleavage; inhibition, % at 5 µM; 210,000 tested, 0.59% active; AID 873;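 active = inhibition of 40% or more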
# FXIIa inh: factor XIIa (human) inhibition; inhibition, % at 5 µM; 220,000 tested, 0.3% active; purified FXIIa, Boc-QGR-AMC fluorogenic substrate, 2 h; P00748; in the data active = inhibition above about 40%
# Target sequence (P00748 20-372 limits assumed): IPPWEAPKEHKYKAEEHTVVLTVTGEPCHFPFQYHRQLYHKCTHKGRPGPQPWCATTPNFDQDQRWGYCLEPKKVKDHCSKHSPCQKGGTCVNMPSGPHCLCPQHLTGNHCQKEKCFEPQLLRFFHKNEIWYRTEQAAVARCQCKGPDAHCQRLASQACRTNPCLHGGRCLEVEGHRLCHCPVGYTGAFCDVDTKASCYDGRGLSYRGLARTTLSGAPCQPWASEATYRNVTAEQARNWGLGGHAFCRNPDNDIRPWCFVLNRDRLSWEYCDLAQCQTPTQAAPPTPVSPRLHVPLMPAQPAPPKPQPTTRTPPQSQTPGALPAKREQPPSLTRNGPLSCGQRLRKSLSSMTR
# Target sequence (P00748 373-615 limits assumed): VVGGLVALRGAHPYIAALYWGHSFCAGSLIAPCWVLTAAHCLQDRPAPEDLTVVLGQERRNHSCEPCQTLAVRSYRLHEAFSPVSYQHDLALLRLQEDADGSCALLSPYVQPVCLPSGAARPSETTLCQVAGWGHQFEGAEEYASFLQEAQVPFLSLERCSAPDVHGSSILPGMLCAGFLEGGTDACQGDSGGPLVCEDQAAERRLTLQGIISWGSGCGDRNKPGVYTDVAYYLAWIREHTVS
# Numbers stand for hits; n = inactive; x = not tested or not shown; ! = repeats disagree. Only some compounds are listed: those with a hit (about 2.1% of all), similar ones and a draw of the others.
SMILES,EP2 mod,Thrombin inh,FXIa inh 1536,PGE2 EP2 inh,hK5 inh,FXIIa inh
CC(C)COC(=O)C(C)Nc1n[nH]c(=S)[nH]c1=O (stereo not given),n,n,n,47,n,n
COc1ccc(NC(=O)CSc2nc(-c3ccccc3)nc3ccc(C)cc23)cc1OC,n,x,x,n,x,x
Cc1csc(N/N=C/c2ccc(O)c([N+](=O)[O-])c2)n1,n,n,n,n,n,n
N#C/C(=C\c1ccc(Cl)cc1)c1nc(-c2ccco2)cs1,n,n,n,n,n,n
CC[N+](C)(C)CCN(Cc1ccc(Cl)cc1)c1ccccn1,n,n,n,n,n,n
CCN(CC)CCCN(Cc1cc2cc3c(cc2[nH]c1=O)OCO3)C(=S)Nc1ccccc1OC,n,45,n,n,52,n
COCCn1c(SCC#N)nnc1-c1ccc(OC)cc1,n,n,n,123.1,n,n
COc1ccc(CCN(C)C(=O)C2CCN(CC3CCCCC3)CC2)cc1OC,n,x,x,n,x,x
CCCCCC(=O)Nc1cc(N(C)C)nc2ccccc12,x,n,n,40,n,n
O=C(CNS(=O)(=O)c1ccc2ccccc2c1)OCc1nnc(-c2ccccc2)o1,n,n,n,41,n,n
C/C(=N\NC(=O)c1ccc(C)cc1C)c1ccc2c(c1)Nc1ccccc1S2,n,n,n,43,n,n
COc1ccc(CNc2nc(NCc3ccc(OC)cc3)n(C(C)=O)n2)cc1,n,n,n,n,n,n
C=CCNc1oc(-c2ccc(OCC)cc2)nc1C#N,n,n,n,n,n,n
O=C(Nc1ccccc1Cl)C1CC(=O)N(c2ccccc2)C1 (stereo not given),n,n,n,n,n,41
COc1ccc(C2C(=O)c3ccccc3C2=O)cc1OC,n,55.7,n,n,n,n
O=C(NCCCn1ccnc1)c1ccccc1NS(=O)(=O)c1ccc(F)c(F)c1,n,n,n,n,86,n
O=C(NCc1ccco1)c1ccc(-c2ccccc2Cl)o1,n,n,n,59.9!,n,n
CCCn1c(=O)c(C(=O)Nc2nc(C)cs2)c(O)c2ccccc21,n,x,x,n,x,x
O=C(NCCCc1ccccc1)c1ccc(Br)o1,n,n,n,n,49,n
CC(=O)C1=C(O)C(=O)N(CCNCCO)C1c1ccc(C)cc1 (stereo not given),n,x,x,n,x,x
CCn1nc(C)c(Br)c1C(=O)Sc1ccccc1Cl,68,n,n,n,n,n
C=CCn1c(SCC(=O)NCCc2ccccc2)nnc1C(C)NC(=O)c1cccs1 (stereo not given),n,n,n,n,n,n
O=C(Cn1ncc2cccn2c1=O)N1CCCC1,n,x,x,n,x,x
COc1nc(Cc2ccc(Cl)cc2)nc2ccccc12,n,n,n,n,n,n
CCSc1nnc2c3c4c(sc3nc(CC)n12)CCCC4,n,x,x,n,x,x
SMILES,EP2 mod,Thrombin inh,FXIa inh 1536,PGE2 EP2 inh,hK5 inh,FXIIa inh
CCOc1ccc(CCNC(=O)c2cc3ccccn3n2)cc1OCC,n,n,n,n,60,n
CCCc1[nH]nc2c1C(c1ccc(OCc3ccccc3)c(OC)c1)C(C#N)=C(N)O2 (stereo not given),n,x,x,n,x,x
COc1ccccc1NC(=S)N(CCCN(C)C)Cc1cc2cc3c(cc2[nH]c1=O)OCO3,n,n,n,n,n,n
CCOc1ccc(N(CC(=O)Nc2ccc(C)c(C)c2)S(=O)(=O)c2c(C)noc2C)cc1,n,n,n,n,n,n
CCc1cccc(CC)c1NC(=O)CSc1nc2cc3c(cc2cc1C#N)OCCO3,63,x,x,n,x,x
Cc1ccsc1CNC(=O)c1c(-c2ccccc2)noc1C,n,n,n,n,42,n
CCOC(=O)N1CCN(c2c(NCc3ccccn3)c(=O)c2=O)CC1,n,n,n,n,40,n
CCn1cc(C(=O)O)cn1,n,x,x,n,x,x
COC(=O)c1sc(N2C(=O)C(O)=C(C(=O)c3ccc(C)o3)C2c2ccc(F)cc2)nc1C (stereo not given),n,n,n,n,51,n
CCC(=O)Nc1ccc(C(=O)CSc2nc3ccccc3cc2CC)cc1,n,104.4,n,n,59.6,n
Cc1ccc(-n2cc(-c3ccccc3)c3c(N4CCN(C)CC4)ncnc32)cc1,n,n,n,n,n,n
Cc1cccc(C)c1NC(=O)CSc1nc2cc3c(cc2cc1C#N)OCCO3,n,x,x,n,x,x
COc1cc(/C=C/c2ccc3c([N+](=O)[O-])cccc3n2)ccc1OCC(=O)O,n,n,n,n,n,n
O=C(C1CCCO1)N1CCCC(c2nc3sc4c(c3c(=O)[nH]2)CCCC4)C1 (stereo not given),n,x,x,n,x,x
N=C(N)SCCc1ccncc1,n,x,x,47.7,x,x
COCC(=O)Nc1ccccc1-c1ccccc1,n,n,45,n,n,n
COc1ccc(Oc2ccccc2/C=N/O)cc1,n,n,n,n,117,n
C=CCn1c(SCC(=O)Nc2cccc(C(=O)OC)c2)nnc1C(C)NC(=O)c1cccs1 (stereo not given),n,n,n,n,49.5,n
CCOC(=O)CSc1nnc(-c2ccc(O)cc2)n1C,n,x,x,n,x,x
O=C(NC(=S)Nc1cc(C(F)(F)F)ccc1N1CCOCC1)c1ccco1,n,n,n,n,42.4,n
O=C(CSc1nc(Cc2ccccc2)nc2ccccc12)N1CCCCCC1,n,x,x,n,x,x
COc1cc2c3cc1Oc1cc(ccc1O)C[C@@H]1c4c(cc(OC)c(O)c4Oc4ccc(cc4)C[C@@H]3N(C)CC2)CC[N+]1(C)C,n,x,x,n,x,x
O=c1c2[nH]c3cccc(Cl)c3c2ncn1CCN1CCCCC1,n,n,n,n,n,43
Cc1cccc(CCNC(=O)C2CCC(=O)N2Cc2ccc(F)cc2)c1 (stereo not given),n,n,n,n,n,n
CN(CCc1ccccn1)c1ccc2c(c1)Cc1ccccc1-2,n,x,x,52,x,x
SMILES,EP2 mod,Thrombin inh,FXIa inh 1536,PGE2 EP2 inh,hK5 inh,FXIIa inh
O=C(OC1OCCOC1OC(=O)C1CCCCC1)C1CCCCC1 (stereo not given),n,x,x,n,x,x
CC(C)OC(=O)CNc1n[nH]c(=S)[nH]c1=O,n,n,n,100.9,n,n
Cc1ccc2nc(N3C(=O)C(O)=C(C(=O)c4ccco4)C3c3ccc(O)cc3)sc2c1 (stereo not given),n,x,x,n,x,x
O=C(Nc1nccs1)c1ccc(CSc2ncccn2)cc1,n,x,x,n,x,x
Cc1ccc(Cn2c(SCC(=O)Nc3ccc4c(c3)OCO4)nc3c2c(=O)n(C)c(=O)n3C)cc1,n,x,x,n,x,x
Cn1c(SCC(=O)Nc2cccc(C(F)(F)F)c2)nnc1-c1ccco1,n,x,x,n,x,x
O=c1c2c3c(sc2n(CCN2CCCCC2)c(=O)n1Cc1ccco1)CCCCC3,n,n,n,n,44.5,n

# Screening data deposited in PubChem BioAssay by several laboratories.
